Active and inactive are the calls of the source. The rule behind the calls is not given here.
Assays:
RPT [1] = experiment: Induction of Mitochondrial biogenesis in rabbit RPT cells at 10 to 3000 nM after 24 hrs by FCCP-OCR assay relative to control; type: functional, cell-based; details: Oryctolagus cuniculus
How it was run: (§1)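 Primary cultures of rabbit renal proximal tubule cells, grown under improved conditions favouring aerobic respiration, were exposed to compound (10–3,000 nM) for 24 h. FCCP-uncoupled oxygen consumption rate was then read on a Seahorse XF-96. Plates included vehicle (DMSO <0.5%), SRT1720 10 μM positive control and blanks. Results are expressed as a ratio or percent fold change versus DMSO, mean ± s.e.m., N=4. A ratio >1.15 was classed as MB.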

RPT [2] = experiment: Induction of Mitochondrial biogenesis in rabbit RPT cells after 24 hrs by FCCP-OCR assay relative to control; type: functional, cell-based; details: Oryctolagus cuniculus; how it was run: as §1
[3] = biological target: Beta-2 adrenergic receptor (Homo sapiens, UniProt P07550); experiment: Binding affinity to beta-2 adrenergic receptor (unknown origin) at 1 to 10000 nM
Chain of Beta-2 adrenergic receptor (P07550 whole entry): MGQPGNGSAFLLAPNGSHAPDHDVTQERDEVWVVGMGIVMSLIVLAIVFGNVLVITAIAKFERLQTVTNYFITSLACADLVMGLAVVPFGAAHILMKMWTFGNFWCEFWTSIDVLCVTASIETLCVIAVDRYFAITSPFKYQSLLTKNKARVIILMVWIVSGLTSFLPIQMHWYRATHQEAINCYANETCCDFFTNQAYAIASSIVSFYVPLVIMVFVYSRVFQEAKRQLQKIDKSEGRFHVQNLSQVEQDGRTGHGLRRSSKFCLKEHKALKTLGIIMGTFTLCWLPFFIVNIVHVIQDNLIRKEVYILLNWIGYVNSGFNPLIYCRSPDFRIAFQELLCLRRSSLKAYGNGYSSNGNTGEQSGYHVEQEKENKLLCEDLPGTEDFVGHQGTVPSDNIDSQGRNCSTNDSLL

Structure (SMILES) | Activity (RPT [1]) | Activity (RPT [2]) | Kd [3] [µM]
CC(C)(C)NCC(O)c1cc(Cl)c(N)c(Cl)c1 (stereo unspecified) | inactive |  | 
CC(C)(C)NCC(O)c1cc(O)cc(O)c1 (stereo unspecified) |  | Active | 
CC(C)NCC(O)c1ccc(O)c(O)c1 (stereo unspecified) | inactive |  | 
CC(Cc1ccc(O)cc1)NCC(O)c1cc(O)cc(O)c1 (stereo unspecified) | Active |  | 
CNCCC(Oc1ccccc1OC)c1ccccc1 (stereo unspecified) | Active |  | 
CNCC[C@@H](Oc1ccccc1C)c1ccccc1 | Active |  | 
C[C@@H](NCCc1ccc(O)cc1)[C@@H](O)c1ccc(O)cc1 (relative stereo) [rel-RITODRINE] |  | Active | 0.000501
CCC(NC1CCCC1)C(O)c1ccc(O)c(O)c1 (stereo unspecified) [CYCLOPENTYLBUTANEPHARINE] |  | Active | 0.01
CCC(NC(C)C)C(O)c1ccc(O)c(O)c1 (stereo unspecified) [ISOETHARINE] | inactive |  | 1
CC(C)NCC(O)c1cc(O)cc(O)c1 (stereo unspecified) [METAPROTERENOL] |  | Active | 0.501
CCC(NC(C)C)C(O)c1ccc(O)c2[nH]c(=O)ccc12 (stereo unspecified) [PROCATEROL] | Active |  | 0.0794

From ChEMBL document CHEMBL2424620, “β2-Adrenoceptor agonists in the regulation of mitochondrial biogenesis” (Bioorg Med Chem Lett, 2013)
